Assay outcomes as filed in PubChem BioAssay.
The list is not random: actives were taken first. Their share in the collection is about 2.8%.
HTRA1 inh – HTRA1 (human) protease inhibition | Q92743 | recombinant HTRA1, FP-rhodamine activity-based probe, fluorescence polarization | inhibition, % at 5.96 µM | actives 0.5% (n = 340,000); in the data active means inhibition above about 36%
Target sequence (Q92743 whole entry, looked up): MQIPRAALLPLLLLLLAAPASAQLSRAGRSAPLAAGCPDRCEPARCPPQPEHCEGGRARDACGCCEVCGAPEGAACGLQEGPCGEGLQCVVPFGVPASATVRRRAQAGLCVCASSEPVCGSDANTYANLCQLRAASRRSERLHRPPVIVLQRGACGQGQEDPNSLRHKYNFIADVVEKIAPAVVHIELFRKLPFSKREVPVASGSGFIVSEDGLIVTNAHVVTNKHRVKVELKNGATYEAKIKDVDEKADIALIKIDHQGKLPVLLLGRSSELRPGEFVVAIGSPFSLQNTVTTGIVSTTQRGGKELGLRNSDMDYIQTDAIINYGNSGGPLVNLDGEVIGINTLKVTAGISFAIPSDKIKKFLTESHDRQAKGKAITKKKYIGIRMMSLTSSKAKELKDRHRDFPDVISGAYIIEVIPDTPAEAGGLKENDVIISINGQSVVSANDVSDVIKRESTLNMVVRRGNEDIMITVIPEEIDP
pPAFAH FP inh – pPAFAH (human) enzyme inhibition | Q13093 | recombinant pPAFAH, FP-rhodamine probe fluorescence polarization | inhibition, % at 3.39 µM | actives 1.5% (n = 330,000);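 active means inhibition above the mean inhibition across the screen plus 3 SD, cut at about 25% in these data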;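 further: inhibitors block binding of the rhodamine activity-based probe so polarization drops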
PAFAH2 inh – inhibitors of human PAFAH2 | recombinant PAFAH2, FP-rhodamine activity probe, fluorescence polarization | actives 0.99% (n = 340,000) | inhibition, % at 3.39 µM | Q99487;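 active means inhibition above the mean over all tested compounds plus 3 SD, cut at about 30% in these data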;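 further: inhibitors block probe labeling of enzyme so polarization drops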
PAFAH1B2 FP inh – blocks human PAF acetylhydrolase 1b catalytic subunit 2 | P68402 | recombinant PAFAH1B2, FP-rhodamine activity probe, fluorescence polarization | inhibition, % at 3.39 µM | actives 1.2% (n = 340,000);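 active means inhibition above the mean of all tested compounds plus 3 SD, cut at about 24% in these data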
mABHD4 FP – ABHD4 (mouse) inhibition, primary FP screen; Q8VD66; purified mABHD4, FP-Rh probe fluorescence polarization; inhibition, % at 8.92 µM; actives 0.54% (n = 370,000);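 active means inhibition exceeding the mean over every tested compound plus 3 SD, cut at about 30% in these data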
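Assay system: mouse ABHD4 enzyme, wild type / Also added: fluorescent activity-based probe FP-Rh / Doses: single nominal dose of 8.92 µM, 0.89% DMSO final / Timing: 45 min compound pre-incubation plus 60 min probe step, 25 °C / Signal: FP readout, ex 525 nm / em 598 nm / Control set: S159A mutant/DMSO as 100%, compound-well median as 0%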
PAFAH1B3 FP inh – blocks human PAF acetylhydrolase 1B catalytic subunit 3; Q15102; recombinant PAFAH1B3, FP-rhodamine probe, fluorescence polarization; inhibition, % at 3.39 µM; actives 0.28% (n = 340,000); AID 492972;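 active means inhibition above the screen-wide average of all tested compounds plus 3 SD, cut at about 25% in these data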
Target sequence (Q15102 whole entry, looked up): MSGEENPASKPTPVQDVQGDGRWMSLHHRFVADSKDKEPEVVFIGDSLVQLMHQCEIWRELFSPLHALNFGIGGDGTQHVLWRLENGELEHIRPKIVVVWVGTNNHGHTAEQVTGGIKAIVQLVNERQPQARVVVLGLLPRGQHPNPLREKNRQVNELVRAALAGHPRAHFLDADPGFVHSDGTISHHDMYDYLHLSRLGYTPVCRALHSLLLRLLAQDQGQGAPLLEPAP
pPAFAH confirm – confirmation of human plasma PAF acetylhydrolase (pPAFAH) inhibitors; inhibition, % at 3.39 µM; recombinant pPAFAH, FP-Rh probe fluorescence polarization; actives 72% (n = 2,300); shares compounds with pPAFAH FP inh; AID 463230;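 active means mean inhibition of the triplicate above the hit cutoff set for the earlier primary screen, cut at about 25% in these data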
PAFAH2 FP conf – PAFAH2 (human) inhibition, confirmed; inhibition, % at 3.39 µM; actives 65% (n = 2,300); recombinant PAFAH2, FP-rhodamine activity probe, fluorescence polarization; shares compounds with PAFAH2 inh;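 active means mean inhibition over three repeats above a set limit taken from the earlier primary screen, cut at about 30% in these data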;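 further: inhibitor blocks binding of rhodamine activity probe so polarization falls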
PAFAH1B3 confirm – confirmation of human PAFAH1B3 inhibitors. inhibition, % at 3.39 µM. actives 30% (n = 390). recombinant PAFAH1B3, FP-Rh activity-based probe, fluorescence polarization. shares compounds with PAFAH1B3 FP inh. AID 493032;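 active means average inhibition over triplicate runs above the hit cutoff set in the earlier primary screen, cut at about 25% in these data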
HTRA1 inh conf – HTRA1 (human) inhibition, confirmation. AID 540248. recombinant HTRA1, FP-rhodamine activity-based probe, fluorescence polarization. inhibition, % at 5.96 µM. shares compounds with HTRA1 inh. actives 66% (n = 1,600);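 active means mean inhibition over three repeats above a set limit taken from the earlier primary screen, cut at about 37% in these data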;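 further: inhibitors block probe binding so polarization drops and inhibition rises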
Hits are given with their value; 0 = inactive; - = no result shown.

SMILES	HTRA1 inh	pPAFAH FP inh	PAFAH2 inh	PAFAH1B2 FP inh	mABHD4 FP	PAFAH1B3 FP inh	pPAFAH confirm	HTRA1 inh conf	others
COc1ccccc1CNC(=O)COC(=O)c1cc(-c2ccco2)nc2ccccc12	0	56	33	0	0	0	0	-	PAFAH2 FP conf=0
O=C(c1cccnc1Cl)N1CCC(Oc2cccnc2)CC1	-	-	-	-	0	-	-	-
COC(=O)[C@]12C[C@H](CC(=O)N3CCC(c4ccccc4)CC3)C(=O)N(Cc3cccc4ccccc34)C1=C[C@H](C1CCCC1)O[C@@H]2C	-	-	-	-	0	-	-	-
CCOC(=O)C1CCCN(C(=O)C2c3ccccc3Oc3ccccc32)C1 (stereo not drawn)	53	55	54	24	0	43	0	0
C(=Nc1cccc2c(N=Cc3ccco3)cccc12)c1ccco1	39	45	0	0	-	0	0	0
COc1cc(/C=C2\CC/C(=C\c3cc(OC)c(O)c(OC)c3)C2=O)cc(OC)c1O	46	42	0	0	0	0	39	55
CCNc1ccc(Br)cc(C(=O)/C=C/c2ccc(Cl)cc2)c1=O	63	53	0	0	-	0	27	0
CCCCc1ccc2nc(NC(=O)c3ccc(Br)o3)sc2c1	-	-	-	-	0	-	-	-
COc1ccc2c(c1)CN1C(=O)N(CCc3ccccc3)S(=O)(=O)CC21 (stereo not drawn)	-	-	-	-	0	-	-	-
CC(C)(C)OC(=O)NCCc1nnc(SCC(=O)c2ccc(Cl)cc2)o1	0	0	0	0	0	0	-	-
Cc1cc(C(=O)Nc2ccc(F)cc2)n(-c2ccccc2)n1	-	-	-	-	0	-	-	-
O=[N+]([O-])c1ccc(N/N=C/c2cccc(O)c2O)c(S(=O)(=O)N2CCOCC2)c1	59	45	0	0	0	0	57	54
COc1cc(C(=S)N2CCN(c3ccccc3Cl)CC2)cc(O)c1O	51	42	0	0	0	0	64	84
O=C(OCC#CCSc1nnc(-c2ccccc2F)o1)c1ccc(F)cc1	-	-	-	-	0	-	-	-
O=C(NCC(c1ccccc1)c1ccccc1)[C@H](Cc1c[nH]c2ccccc12)NC1(C(=O)NC2CCCCC2)CCC1	-	-	-	-	0	-	-	-
COC(=O)[C@]12C[C@H](CC(=O)NCC34CC5CC(CC(C5)C3)C4)C(=O)N(Cc3ccc(Cl)cc3Cl)C1=C[C@H](C(C)(C)C)O[C@@H]2C	-	-	-	-	0	-	-	-
Cc1cccc(NC(=O)CCS(=O)(=O)c2ccccc2)c1C	-	-	-	-	0	-	-	-
O=C(O)CC/C(=C\c1ccccc1[N+](=O)[O-])c1nc2ccccc2s1	0	0	0	0	0	0	-	-
Cn1cccc1/C=N/NC(=O)c1cc2ccccc2cc1O	40	51	0	0	0	0	0	0
COC(=O)C(C(=O)OC)[C@H]1C=C[C@@H](C(=O)NS(=O)(=O)c2ccc(C)cc2)N(C(C)=O)C1	-	-	-	-	0	-	-	-
Cc1cc2ccccc2n1CCNC(=O)c1ccccc1	0	0	0	0	0	0	-	-
O=C(N/N=C/C1CC=CCC1)c1cc2ccccc2cc1O (stereo not drawn)	40	44	0	0	0	0	0	0
COc1cccc(NC(=O)C2C3CC4OC(=O)C2C4C3)c1 (stereo not drawn)	0	0	0	0	0	0	-	-
O=C(Nc1nc2ccsc2c(=O)s1)C1CCC1	-	35.6	-	-	0	-	0	-
C/C(=N\NC(=O)c1cc2ccccc2cc1O)c1ccc(C)o1	47	41	0	0	0	0	0	0
SMILES	HTRA1 inh	pPAFAH FP inh	PAFAH2 inh	PAFAH1B2 FP inh	mABHD4 FP	PAFAH1B3 FP inh	pPAFAH confirm	HTRA1 inh conf	others
COc1ccc(OC)c(-c2c3cc(O)c(=O)cc-3oc3cc(O)c(O)cc23)c1	85	93	73	74	-	58	85	90
C[C@H]1COc2c3ccc(I)cc3nn21	-	-	-	-	0	-	-	-
CC(=O)OCC(=O)Nc1ccc(N=Nc2ccccc2)cc1	0	0	0	0	0	0	-	-
O=[N+]([O-])c1ccccc1N/N=C/c1cccc(O)c1O	48	50	0	0	0	0	0	0
O/C=c1\ccc2cccc3nc(C(F)(F)F)nc1c23	43	40	0	0	0	0	0	99
O=C(N/N=C/c1cc(Cl)c(O)c(Cl)c1)c1cc2c(ccc3ccccc32)o1	46	61	45	36	0	0	70	50
CCC[C@H]1[C@@H](NC(=O)c2ccc(N(C)C)cc2)CC[C@@]23CCCN2C(=O)CCC[C@@H]13	-	-	-	-	0	-	-	-
COc1ccc(CCNC(=O)Cc2ccc(NC3=NC4CS(=O)(=O)CC4S3)cc2)c(OC)c1 (stereo not drawn)	0	36.4	0	0	0	0	0	-
COc1ccc(/C=C/c2ccc3c(Br)ccc(O)c3n2)cc1	0	0	0	0	0	0	-	-
COc1cccc(Nc2ccc(N3CCCCC3)cc2)c1OC	0	0	0	0	0	0	-	-
CCCCOc1[nH]c2nc(-c3ccco3)n(Cc3ccco3)c(=N)c2c1C#N	42	57	0	0	45	0	0	0
O=C(N/N=C/c1ccc(-c2ccc(S(=O)(=O)Nc3ncccn3)cc2)o1)c1cc2ccccc2cc1O	57	78	34	25	0	35	76	66
Cc1ccc(C)c(NC(=O)C2CCCN2S(=O)(=O)c2cccc3cccnc23)c1 (stereo not drawn)	-	-	-	-	0	-	-	-
O=S(=O)(c1ccc(F)cc1)n1c(CN2CCOCC2)nc2ccccc21	-	-	-	-	0	-	-	-
CCCCNc1c2c3c(cccc3n(C)c1=O)C(=O)c1ccccc1-2	68	43	75	53	-	63	48	70
CCCCCCCCCCCCCCCC[n+]1ccc(/C=N/O)cc1	61	50	0	33	51	61	40	81
COc1ccccc1/C=N\NC(=O)c1cccc(S(=O)(=O)N(C)C)c1	-	-	-	-	0	-	-	-
CC(C)(C)C(=O)OC12CCCN(C1)/C(=C/c1cccnc1)C2 (stereo not drawn)	-	-	-	-	0	-	-	-
O=C(Nc1ccc(N2CCOCC2)cc1)Nc1ccc2nc(-c3ccco3)c(-c3ccco3)nc2c1	0	45	0	0	0	28	0	-	PAFAH1B3 confirm=0
Cc1cc(SCC(=O)N/N=C/c2ccc(O)c(O)c2O)c(C)cc1Br	62	57	0	0	50	0	75	67
CCCCC(=O)Nc1ncc(S(=O)(=O)c2ccc([N+](=O)[O-])cc2)s1	0	0	0	0	0	0	-	-
CCOC(=O)C1=NOC(C(=O)NCCO)(C(=O)C2CC2)C1 (stereo not drawn)	-	-	-	-	0	-	-	-
